# PMC8114561 (Small (Weinheim an der Bergstrasse, Germany), 2019)
# “And” between values parts separate entries of the source, which are not always exact repeats. Equal entries are not always repeated.
# Columns and labels:
# MIA PaCa-2 tumors = assay: Tumor regression, MIA PaCa-2 pancreatic xenograft; assay type: in vivo, nude BALB/c mice; conditions: 20 mg Dox equiv. kg^−1 BW
# C26 tumors = assay: Tumor regression, syngeneic C26 colon carcinoma; assay type: in vivo, BALB/c mice; conditions: single i.v. dose
# STS = conditions: ref NCT01514188; cited from earlier work
# [1] = cited from earlier work
# [2] = tested on: advanced soft tissue sarcomas; conditions: cited from earlier work
# [3] = Intravenous pharmacokinetics in healthy BALB/c mice
# [4] = tested on: C26 murine colon carcinoma cells; assay: In vitro cytotoxicity; assay type: cell-based
# [5] = mouse, iv
# MIA PaCa-2 cells = assay: In vitro cytotoxicity; assay type: cell-based, human; conditions: 72 h incubation, MTS, Dox equiv. concentration, n = 3 (Figure 2F)
# Method in brief: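 MIA PaCa-2 cells grown in DMEM with 10% FBS and 2.5% horse serum, seeded at 5000 cells/well and left overnight. Exposed for 72 h, in triplicate, to 3-fold serial dilutions in medium, with cell-free wells for background correction. MTS added for 3 h at 37 °C, then A490 read. Viability relative to buffer-treated cells; IC50 as Dox equiv. by logistic nonlinear regression.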
compound,measurement,setting,value
"COc1cccc2c1C(=O)c1c(O)c3c(c(O)c1C2=O)C[C@@](O)(/C(CO)=N/NC(=O)CCCCCN1C(=O)C=CC1=O)C[C@@H]3O[C@H]1C[C@H](N)[C@H](O)[C@H](C)O1 [AlDox, Aldoxorubicin]",Tumor recurrence in tumor-eradicated mice by day 50,MIA PaCa-2 tumors,tumors recurred in all of the tumor-eradicated mice
same,Mice with complete tumor disappearance by day 15,MIA PaCa-2 tumors; single i.v. dose,50%
same,Mice that did not survive over the 100-day course of study,C26 tumors; 20 mg Dox equiv. kg^−1 BW,89%
same,Tumor response at 20 mg Dox equiv. kg^−1 BW,"C26 tumors; without recurrence of the primary tumor in any mice, 100 days",complete eradication of C26 tumors
same,Cardiotoxicity in the AlDox arm,STS,no evidence of cardiotoxicity
same,"Overall survival, AlDox versus free Dox arms",STS,not considerably different
same,PFS in the AlDox arm,STS,superior PFS
same,Concentration at which an acidic pH is required for solubility,[1]; aqueous solutions,≥ 0.5 mg Dox equiv. mL^−1
same,Solubility at physiological pH,[1]; requires an acidic pH for solubility in aqueous solutions,poor solubility
same,Cardiotoxicity,[2],minimal cardiotoxicity
same,Progression-free survival compared to the standard of care regimen,[2],superior progression-free survival
same,"Plasma concentration 15 min after i.v. injection, fold lower than ABD–Dox","[3]; i.v. 5 mg Dox equiv. per kg BW, 15 min",approximately 2 fold
same,Area under curve,"[3]; i.v. 5 mg Dox equiv. per kg BW, plasma, two-compartment model, mean ± SD",801.2 ± 23.7 × 10^−6 M h
"COc1cccc2c1C(=O)c1c(O)c3c(c(O)c1C2=O)C[C@@](O)(C(=O)CO)C[C@@H]3O[C@H]1C[C@H](N)[C@H](O)[C@H](C)O1 [free Dox, doxorubicin]",IC50,"[4]; 72 h, in the absence of MSA and ABD, n = 3 (Figure 2H)",230 nM
same,IC50,"[4]; 72 h, in the presence of ABD (0.5 × 10^−3 M in medium), n = 3 (Figure 2H)",160 nM
same,IC50,"[4]; 72 h, in the presence of MSA (equimolar), n = 3 (Figure 2H)",220 nM
same,IC50,"[4]; 72 h incubation, MTS, Dox equiv. concentration, n = 3 (Figure 2F)",510 nM and 500 nM
same,Change of cytotoxicity in the presence of either MSA or ABD,"[4]; C26 cells, 72 h",No difference was observed
same,In vivo elimination half-life,[5],on the order of minutes
same,"Concentration in blood 15 min after i.v. injection, of the initial concentration","[3]; i.v. 5 mg per kg BW, 15 min",less than 2%
same,IC50,MIA PaCa-2 cells,40 nM
